Calpain2 inh: blocks pig calpain II enzyme activity. purified calpain II, fluorogenic peptide substrate, 30 min. inhibition, % at 16 µM. 220,000 compounds, 0.37% hits. AID 1236;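 active means inhibition above about 50%, limit read from the data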
Rad51 HR inh: blocks human Rad51 in homologous recombination | Q06609 | hRad51 DNA strand exchange, fluorescence dequenching | inhibition, % at 10 µM | 200,000 compounds, 0.085% hits | AID 1385;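 active means inhibition above 40% at the single screening dose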
Target sequence (Q06609 whole entry, looked up): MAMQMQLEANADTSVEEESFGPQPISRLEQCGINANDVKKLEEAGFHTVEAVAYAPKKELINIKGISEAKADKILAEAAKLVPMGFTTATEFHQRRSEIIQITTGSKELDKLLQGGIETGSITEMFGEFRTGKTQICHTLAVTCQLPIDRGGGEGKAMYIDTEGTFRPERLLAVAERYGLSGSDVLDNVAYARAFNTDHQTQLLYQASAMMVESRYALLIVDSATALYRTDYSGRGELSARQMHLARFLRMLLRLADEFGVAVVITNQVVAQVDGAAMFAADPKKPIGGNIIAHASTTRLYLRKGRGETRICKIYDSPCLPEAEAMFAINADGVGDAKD
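Assay system: Human Rad51 nucleoprotein filaments preassembled on unlabelled ssDNA | Reagent: Donor/quencher-labelled 47-bp dsDNA substrate | Doses: One concentration, 10 µM final | Times: 37 °C 15-min filament assembly, 30-min compound preincubation, 15-min exchange | Technique: Fluorescein emission 520 nm, excitation 485 nm | Benchmarks: Plate control and blank wells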
PMI activator: activators of human phosphomannose isomerase. P34949. purified human PMI, coupled resazurin fluorescence, 20 min; active compounds read high; 1 = vehicle control, 0 substrate-free wells. activation factor at 20 µM. 190,000 compounds, 0.005% hits;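 active means activation factor of 2 or more at 20 µM, relative to plate controls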
HMGR II inh: blocks class II HMG-CoA reductase of Enterococcus faecalis | purified E. faecalis HMGR, NADPH absorbance 340 nm kinetic | inhibition, % at 10 µM | 190,000 compounds, 0.41% hits;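 active means inhibition above a set limit, the median over all tested compounds plus 3 SD, cut at about 9.5% in these data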;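 further: enzyme runs in reverse so mevalonate oxidation gives rising NADPH absorbance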
PMI act hi M6P: activators of human phosphomannose isomerase at near-saturating mannose 6-phosphate; coupled PMI enzyme assay, resazurin fluorescence, 20 min; active compounds read high; 1 = untreated enzyme, 0 = substrate-free blank; activation factor at 20 µM; 190,000 compounds, 0.34% hits; AID 1216;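 active means activation factor of 2 or more at 20 µM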
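Test system: Human PMI in coupled enzyme assay | Input: 15 ng/mL PMI | Medium: HEPES-buffered pH 7.4 with magnesium and detergent | Compound: One concentration, 20 µM, in 1% DMSO | Incubation: Enzyme reaction with compound 20 min at room temperature | Detection: Diaphorase-driven resazurin-to-resorufin fluorescence, excitation 544, emission 590 nm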
Of the large screens only hits and unclear results are named; the others gave an inactive call; ! = a repeat was not active. A selection: hits, their analogues and other compounds. The true share with any hit is near 1.1%.

COc1ccc(NC(=O)c2ccccc2N(Cc2ccccc2)S(C)(=O)=O)cc1OC	HMGR II inh 10 (no result: PMI activator, PMI act hi M6P)
CCOC(=O)CSc1nc(C(C)(C)C)nc2ccccc12	none (no result: PMI activator, PMI act hi M6P)
CSc1sc2ccccc2[n+]1CCCS(=O)(=O)[O-]	PMI act hi M6P 2
Cn1c(N)c(C(=O)COC(=O)C2(c3ccc(F)cc3)CCCC2)c(=O)n(C)c1=O	Calpain2 inh 76
CCCCCCCC(=O)N/N=C/c1cccnc1	none
COc1cc(C2=NC(CO)(CO)CO2)cc(OC)c1OC	none
CCN1CCN(c2ccc(NC(=O)c3cccc(F)c3)cc2Cl)CC1	HMGR II inh 10
Cn1cc(Br)c(C(=O)NNC(=O)Nc2ccccc2C(F)(F)F)n1	none
COc1cccc(C2C=C(Nc3ccccc3)C(=O)N2c2ccccc2)c1 (stereo not given)	PMI act hi M6P 2.2
O=C(Nc1ccc(Oc2ccc(C(=O)O)c(C(=O)O)c2)cc1)c1cccs1	none
COc1ccccc1C(C)NCC(=O)Nc1c(F)cccc1F (stereo not given)	none (no result: Rad51 HR inh)
O=C(NCc1ccccc1)Nc1cccn(Cc2ccccc2)c1=O	none
Cc1ccccc1NC(=O)Cn1nnc(S(=O)(=O)c2ccc(C(C)(C)C)cc2)c1N	HMGR II inh 18 (no result: Rad51 HR inh)
Cc1nc(CC(=O)c2ccc(O)cc2O)cs1	none
O=C(NCc1cccs1)c1ccccc1	none
Cc1ccc(N2NC3(CCN(C(N)=O)CC3)NC2=O)cc1	PMI act hi M6P 2.3
COc1ccc(S(=O)(=O)NCc2cc(-c3ccccc3Cl)no2)cc1	none
N#Cc1c(-c2ccccc2)nc(SCC(=O)Nc2ccccc2)[nH]c1=O	none (no result: Rad51 HR inh)
CC(=O)Nc1ccc(NC(=O)C(OC(=O)c2ccccc2)C(OC(=O)c2ccccc2)C(=O)O)cc1 (stereo not given)	none
COc1ccc(/C=C/C(=O)Nc2c(C(=O)O)[nH]c3ccccc23)cc1OC	none (no result: Rad51 HR inh, PMI activator, HMGR II inh, PMI act hi M6P)
c1ccc(N2CCN(c3ncnc4scc(-c5cccs5)c34)CC2)cc1	Calpain2 inh 53.7
COc1ccccc1C(=O)C1CCCN(C(=O)CN2CCCCC2=O)C1 (stereo not given)	none (no result: Rad51 HR inh)
COCCNC(=O)C(c1ccccc1C)N(C(=O)Cn1nnc2ccccc21)c1cccnc1 (stereo not given)	HMGR II inh 15.0
CCOc1ccc2c(c1)C(N(CCN1CCOCC1)C(=O)Nc1ccccc1)CC(C)(C)O2 (stereo not given)	none
CN(C)c1ccc2c(c1)Sc1cc(N(C)C)ccc1N2C(=O)c1ccccc1	none (no result: PMI activator, HMGR II inh, PMI act hi M6P)
[O-]C1=N/[N+](=C/c2ccc(Cl)cc2)CC1	PMI act hi M6P 2
Cn1c(N)c(C(=O)COC(=O)CCC2CCCCC2)c(=O)n(C)c1=O	Calpain2 inh 78
Cn1cc([N+](=O)[O-])c(C(=O)Nc2ccc(C3CCCCC3)cc2)n1	HMGR II inh 11
CC(C)CCN(C(=S)NC(=O)C1CCCCC1)c1c(N)n(Cc2ccccc2)c(=O)[nH]c1=O	Calpain2 inh 64
Cc1ccc2nc(-c3cc(N)cc(N)c3)oc2c1	HMGR II inh 14
O=C(COC(=O)C1CCN(C(=O)c2ccc(Cl)cc2)CC1)NC1CCS(=O)(=O)C1 (stereo not given)	none
Cn1nnnc1SC1CC(=O)N(c2ccccc2)C1=O (stereo not given)	none (no result: Rad51 HR inh)
O=C(CCS(=O)(=O)Cc1ccc(Cl)cc1)NCCc1ccccc1	none
CCN(CCNCC(O)COCc1ccc(Cl)cc1)c1cccc(C)c1 (stereo not given)	HMGR II inh 31
CCOC(=O)C1(Cc2ccccc2)CCN(Cc2cc(OC)c3c(c2)OCO3)CC1	none
O=C(c1cccnc1)N1c2ccccc2Sc2ccccc21	HMGR II inh 12
O=C(NCc1cccs1)c1cccc(Nc2nc3ccc(Br)cc3[nH]2)c1	Calpain2 inh 55
CC(=O)N1CCN(c2ccccc2NC(=O)COc2ccc(Br)cc2)CC1	HMGR II inh 12.6
Cc1cc(C)n(C(=O)COc2ccccc2C)n1	HMGR II inh 13
c1coc(CSc2ncnc3c2oc2ccccc23)c1	none (no result: Rad51 HR inh, PMI activator, HMGR II inh, PMI act hi M6P)
Cc1nnc(SCC(=O)NCc2ccccc2Cl)[nH]c1=O	none
O=C(O/N=C/c1ccc2c(c1)OCO2)c1ccc([N+](=O)[O-])cc1	Calpain2 inh 70
COc1ccc(NS(=O)(=O)c2ccc(NC(=O)c3cnn4c(C(F)F)cc(-c5ccc(C)cc5)nc34)cc2)cc1	none
Cc1ccc([N+](=O)[O-])cc1NC(=O)C[n+]1ccccc1	HMGR II inh 13
N#CCCCn1c(=O)oc2ccccc21	HMGR II inh 14.9
CN1CCN(c2nc3ccccn3c(=O)c2/C=C(\C#N)S(=O)(=O)c2ccc(Cl)cc2)CC1	none (no result: PMI activator, HMGR II inh, PMI act hi M6P)
O=C(O)c1ccccc1-c1ccccc1C(=O)NNc1ccccc1	PMI act hi M6P 2.9
CCN(CCCNC(=O)C1CCC(=O)N1Cc1ccc(F)cc1)c1cccc(C)c1 (stereo not given)	none
Cn1cc(Cl)c(-c2n[nH]c(=S)n2-c2ccc(F)cc2)n1	none
N/C(=N\OC(=O)Cc1ccccc1[N+](=O)[O-])c1cccnc1	none
NC(=S)N/N=C/c1ncc(C(F)(F)F)cc1Cl	none (no result: PMI activator, HMGR II inh, PMI act hi M6P)
Cc1cc(C)c2c(N)c(C(=O)N3CCc4ccccc4C3)sc2n1	PMI act hi M6P 2
CCC1CCCCN1C(=O)CCn1ccnc1 (stereo not given)	HMGR II inh 15.0
Cn1c(N)c(C(=O)COC(=O)CCC2CCCC2)c(=O)n(C)c1=O	Calpain2 inh 80
Cc1ccccc1N1Cc2ccccc2C1	PMI act hi M6P 2.2
CCn1ccc2cc(OC)ccc2c1=S	PMI act hi M6P 2
CCNc1nc(NC(C)C)nc(NC(C)(C)C)n1	HMGR II inh 13.0
CCc1oc2ccccc2c1C(=O)c1cc(Br)c(O)c(Br)c1	Calpain2 inh 55.4!
CCO/N=C(\C)c1c(O)c2ccccc2n(C)c1=O	none
COCCNC(=O)C1(C)C=CC2(CCCCC2)N1C(=O)c1ccccc1 (stereo not given)	none
O=C(COc1ccc(Br)cc1)Nc1ccccc1N1CCCC1	none
COC(=O)c1nc(N)sc1-c1ccc(Cl)cc1	none
O=C(COc1ccccc1C(=O)Nc1ccccc1)c1ccc(Br)cc1	HMGR II inh 10
O=C(COC(=O)CC12CC3CC(CC(C3)C1)C2)Nc1cccnc1Cl	Calpain2 inh 59
Cc1ccc(NC(=O)C(=O)NCCN2CCN(S(C)(=O)=O)CC2)cc1	none
CN1C(=O)C(O)(CC(=O)/C=C\c2ccc3c(c2)OCO3)c2ccccc21 (stereo not given)	HMGR II inh 10.6 (no result: Rad51 HR inh)
CS(=O)(=O)Nc1cccc(C2=NN(S(C)(=O)=O)C(c3ccccc3)C2)c1 (stereo not given)	Rad51 HR inh 42.7
Cn1cc([N+](=O)[O-])c(C(=O)Nc2ccc(-c3nc4ccccc4[nH]3)cc2)n1	HMGR II inh 12
Cc1ccc(N=c2c([N+](=O)[O-])nn(-c3ccc4c(c3)OCCO4)n2O)c(Cl)c1	Calpain2 inh 53
